# Source: PubChem
# TAAR1 antagonist – human TAAR1 antagonism; actives 1.5% (n = 360,000); inhibition, % at 3 µM; CHO RD-HGA16 TAAR1, Fluo-8 calcium fluorescence, antagonist; AID 624466; Q96RJ0;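 active = inhibition above a per-plate cutoff, the mean inhibition of test compounds on that plate plus 3 SD, cut at about 49% in these data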;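 note: 0% = DMSO plus EC80 beta-PEA response and 100% = DMSO alone without agonist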
#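 Material: RD-HGA16 CHO cells with stable hTAAR1 and Gα16; Dosing: single nominal final test compound concentration of 3 µM; Schedule: seeding 17-24 h prior, 75-min 37 °C, 30-min RT dye loading; Detection: kinetic Fluo-8 calcium fluorescence measurement; Measure: % inhibition from peak post-agonist over basal fluorescence ratio; Benchmarks: vehicle and agonist controls.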
# Rce1 inh – blocks yeast Ras-converting enzyme | Q03530 | yeast membranes, quenched prenylated peptide cleavage fluorescence | calls only | actives 0.27% (n = 290,000) | AID 2563;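 active = fall in fluorescence gain of 50% or more versus controls, with final raw signal at or below 3038400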;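 note: plate controls were neutral control wells for no effect and wells lacking membranes for full effect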
# TAAR1 agonist – agonists of human TAAR1; AID 624467; actives 0.99% (n = 360,000); activation, % at 3 µM; Q96RJ0; CHO RD-HGA16 TAAR1, Fluo-8 calcium fluorescence; vehicle wells 0%, saturating PEA agonist 100%;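 active = activation above the mean activation of all test compounds in the run plus 3 SD, cut at about 38% in these data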
#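 Test system: RD-HGA16 (CHO) cells co-expressing Gα16 and hTAAR1 / Benchmarks: DMSO vehicle as 0%, PEA at EC100 as 100% / Repeats: no replicates (n 1) / Measure: % activation from peak over basal fluorescence ratio, DMSO-to-PEA scaled / Timing: 17-24 h plating, Fluo-8 75 min 37 °C, 30 min RT / Technique: kinetic Fluo-8 calcium fluorescence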
# Platelet DG rel – platelet dense granule release activity | AID 1663 | actives 0.22% (n = 300,000) | inhibition, %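 (compounds screened at 7.5 µM in platelet-rich plasma)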 | human platelet-rich plasma, SFLLRN dense granule ATP release, luminescence;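 active = mean replicate score, as percent of positive control, at or above 50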
# VLA-4 inh – inhibition in a human VLA-4 binding assay. actives 0.2% (n = 330,000). inhibition, % (about 7 µM as worked out from the volumes in the protocol). VLA-4 expressing cells, ligand binding flow cytometry. P13612; in the data active = inhibition above about 50%
# TAAR1 ag confirm – human TAAR1 agonism, confirmed; shares compounds with TAAR1 agonist; CHO RD-HGA16 TAAR1, Fluo-8 calcium fluorescence; scaled: DMSO 0%, maximal phenethylamine 100%; activation, % at 3 µM; actives 82% (n = 2,400); AID 651783;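 active = activation above a cutoff set at the run's mean compound activation plus 3 SD, cut at about 39% in these data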
# Ga16 nonsel ag – nonselective agonism, TAAR1 counter-screen. shares compounds with TAAR1 agonist. CHO-Ga16 parental, Fluo-8 calcium fluorescence; normalized to maximal ATP response, DMSO zero. activation, % at 3 µM. actives 50% (n = 2,400). AID 651787;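 active = activation above the run cutoff, the mean activation over all tested wells plus 3 SD, cut at about 12% in these data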;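 note: 0% = DMSO wells and 100% = maximal ATP response on the peak over basal ratio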
# TAAR1 desens – human TAAR1 agonist that also desensitizes the receptor. CHO RD-HGA16 hTAAR1, Fluo-8 calcium, beta-PEA response inhibition. inhibition, % at 3 µM. shares compounds with TAAR1 agonist. AID 651951. actives 46% (n = 2,400);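 active = inhibition above the run cutoff, the mean inhibition of all test compounds plus 3 SD, cut at about 49% in these data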;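 note: beta-PEA stimulus applied at its EC80; loss of beta-PEA calcium signal after compound pretreatment read as receptor desensitization; 0% = DMSO with beta-PEA at EC80 and 100% = DMSO alone without agonist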
# Ga16 antag count – nonselective Ga16 antagonism, counter-screen | shares compounds with TAAR1 agonist | actives 39% (n = 2,400) | AID 651952 | inhibition, % at 3 µM | CHO-Ga16 ATP-induced calcium, Fluo-8 fluorescence;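 active = inhibition above the plate's mean compound inhibition plus 3 SD, computed per plate, cut at about 22% in these data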;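 note: 0% = EC80 ATP with DMSO and 100% = DMSO wells without ATP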
# An asterisk follows results filed as active; i = inactive; nt = no result given. Only some compounds are listed: those with a hit (about 2.6% of all), similar ones and a draw of the others.
SMILES,TAAR1 antagonist,Rce1 inh,TAAR1 agonist,Platelet DG rel,VLA-4 inh,TAAR1 ag confirm,Ga16 nonsel ag,TAAR1 desens,Ga16 antag count
Cc1cc(C(=O)Nc2nc3c(s2)CCCC3)cs1,-16.9,i,15.2,4.4,7.5,nt,nt,nt,nt
N=c1n(CC(=O)c2ccc([N+](=O)[O-])cc2)c2ccccc2n1Cc1ccccc1,3.0,i,2.0,-2.0,5.9,nt,nt,nt,nt
COc1ccc(/C=C/C(=O)Nc2cccc(S(=O)(=O)N3CCOCC3)c2)cc1OC,14.3,nt,5.4,nt,nt,nt,nt,nt,nt
COc1ccc2c(Cl)c(C(=O)N/N=C/c3ccncc3)sc2c1,48.7*,i,71.5*,11.0,0.8,5.2,2.9,16.3,5.8
Cc1cccnc1NC(=O)CSc1ccc2c(c1)OCCO2,0.2,nt,6.8,nt,3.7,nt,nt,nt,nt
O=C(N/N=C/c1ccc(O)cc1)c1ccc(NC(=O)c2ccccc2Br)cc1,37.0,i,3.3,-1.9,15.2,nt,nt,nt,nt
Cc1cc(N/N=C/c2cccc(F)c2)nc(NCc2ccccc2)n1,28.1,i,59.6*,15.0,1.9,55.1*,5.3,44.7,15.5
Oc1ccc(Cl)cc1C=NCCc1ccccc1,nt,i,nt,1.1,-8.6,nt,-1.1,nt,9.9
O=c1nc(N2CCCCC2)nc(Nc2ccccc2)[nH]1,68.8*,i,66.4*,-5.6,11.3,72.5*,1.3,79.7*,8.2
COc1ccccc1-n1c(SCC(N)=O)nnc1-c1ccc(S(=O)(=O)N2CCCCC2)cc1,-4.4,i,52.3*,-1.4,15.5,27.4,8.6,20.4,23.6*
CC(C)c1c(C(=O)N/N=C/c2cccc(OCc3ccccc3)c2)nnn1-c1nonc1N,45.6,i,1.8,18.5,1.9,nt,nt,nt,nt
C[C@H]1CN[C@H](CCO)/C1=C\c1ccccc1,6.7,nt,46.6*,nt,nt,61.2*,-0.3,17.8,10.2
Cc1cccc(/C(N)=N/OC(=O)c2cccc3ccccc23)c1,-19.9,i,0.1,2.8,-0.2,nt,nt,nt,nt
O=C(Cc1n[nH]c(=O)[nH]c1=O)N/N=C/c1ccccc1,19.1,i,65.9*,-0.1,-8.6,73.9*,-0.3,55.0*,10.2
CSc1ccc(NC(=O)C2(C)CCN2C(=O)c2sccc2C)cc1 (stereo not drawn),-11.1,nt,1.2,nt,nt,nt,nt,nt,nt
O=C(CCS(=O)(=O)c1cccs1)Nc1ccc(C(=O)NCc2cccs2)cc1,-0.4,i,6.0,-9.9,-1.1,nt,nt,nt,nt
O=C(Nc1cccc(NC(=O)c2ccc(F)cc2)c1)c1ccc(F)cc1,30.8,i,46.6*,-5.1,3.8,2.1,2.0,-0.5,4.4
COCCCNCCCCOc1c(Cl)cc(C)cc1Br,32.2,i,58.8*,-9.9,0.9,91.5*,22.4*,76.8*,7.6
COc1ccc2noc3c2c1C(=O)c1ccccc1-3,66.9*,i,149.5*,-0.5,-360.8,74.5*,63.3*,75.3*,60.7*
CC(=O)c1sc2nc(SCC(=O)NCCc3ccccc3)[nH]c(=O)c2c1C,43.3,i,89.7*,6.6,-5.7,96.8*,19.1*,56.3*,-0.7
COC(=O)c1cccc(C(=O)N2CCCC(C(=O)c3cccc(OC(C)C)c3)C2)c1 (stereo not drawn),-4.0,i,53.0*,3.1,-1.1,-2.1,1.7,6.3,5.7
NNC(=O)c1ccc(COCC(F)(F)F)cc1,-11.9,i,-1.0,17.7,3.4,nt,nt,nt,nt
COc1ccc(COC(=O)c2cccc(S(=O)(=O)N3CCN(C(C)=O)CC3)c2)cc1F,6.4,i,6.3,9.2,4.9,nt,nt,nt,nt
CCN(C[C@H]1N[C@@](Cc2ccccc2)(C(=O)OC)[C@H]2C(=O)N(C)C(=O)[C@@H]12)S(=O)(=O)c1ccc(OC)cc1,14.7,nt,11.5,nt,41.1,nt,nt,nt,nt
